In the library only some 4.1% were active in any assay of this set; here they are far more common.
hERG protect: shields human hERG channel from block by proarrhythmic agents; Q12809; CHO-hERG, FluxOR thallium flux, dofetilide IC70 present; activation (rescue from dofetilide block), less the hit threshold, % at 10 µM; 0.51% of 310,000 active;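 active means activation above the mean of controls blocked by dofetilide plus 5 SD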;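 further: thallium influx through hERG after potassium depolarization seen as dye fluorescence rise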
KCNQ1 block: inhibitors of human KCNQ1 potassium channel | P51787 | B-score at 10 µM | 1.3% of 310,000 active | CHO-K1 KCNQ1, FluxOR thallium flux fluorescence; active compounds read high | AID 2642;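 active means compounds whose thallium flux B-score, printed positive for inhibition, exceeds three library SD while starting fluorescence stays within three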;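 further: channel opened by potassium depolarization with thallium stimulus after 20 min compound exposure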
KCNK9 inh: inhibitors of human KCNK9 two-pore domain potassium channel; HEK293 KCNK9, FluxOR thallium flux fluorescence; active compounds read low; Q9NPC2; B-score at 10 µM; 1.2% of 310,000 active;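 active means ratio B-score over 3 SD below the library mean, with starting fluorescence within 5 SD of its mean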;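 further: negative B-score means less thallium flux so channel inhibition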
Target sequence (Q9NPC2 whole entry, looked up, the tested form may be a part): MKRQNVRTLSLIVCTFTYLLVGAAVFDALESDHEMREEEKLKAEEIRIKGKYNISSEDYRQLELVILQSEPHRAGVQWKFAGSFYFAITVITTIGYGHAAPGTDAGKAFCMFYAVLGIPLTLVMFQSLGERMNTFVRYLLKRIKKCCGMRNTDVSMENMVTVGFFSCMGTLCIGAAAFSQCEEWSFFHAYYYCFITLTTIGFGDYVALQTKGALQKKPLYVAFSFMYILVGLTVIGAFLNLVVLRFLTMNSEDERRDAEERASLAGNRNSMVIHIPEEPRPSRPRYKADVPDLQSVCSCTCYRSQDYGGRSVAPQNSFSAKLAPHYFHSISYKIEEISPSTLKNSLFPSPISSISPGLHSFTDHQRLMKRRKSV
KCNK3 inh: human KCNK3 channel inhibition, primary screen | CHO-KCNK3 thallium flux, FluxOR fluorescence; active compounds read low | 0.84% of 340,000 active | O14649 | B-score at 10 µM;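 active means B-score under library mean minus 4 SD, starting fluorescence ratio at most library mean plus 5 SD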;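 further: more negative B-score means stronger inhibition of thallium flux through KCNK3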
Target sequence (O14649 whole entry, looked up): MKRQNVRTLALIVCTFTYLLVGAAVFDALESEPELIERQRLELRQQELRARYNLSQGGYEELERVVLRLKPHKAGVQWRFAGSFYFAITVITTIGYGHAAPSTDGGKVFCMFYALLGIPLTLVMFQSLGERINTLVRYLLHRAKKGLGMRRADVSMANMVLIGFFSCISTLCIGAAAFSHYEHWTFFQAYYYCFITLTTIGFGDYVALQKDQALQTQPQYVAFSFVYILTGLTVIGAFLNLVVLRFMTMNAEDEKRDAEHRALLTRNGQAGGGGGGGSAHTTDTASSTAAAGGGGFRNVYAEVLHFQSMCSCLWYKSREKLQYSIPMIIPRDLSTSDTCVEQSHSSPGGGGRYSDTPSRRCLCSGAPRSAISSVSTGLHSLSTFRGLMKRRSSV
KCC2 mod: modulates chloride dependent transport by human KCC2 | Q9H2X9 | KCC2 cells, thallium flux FluoZin-2 fluorescence | B-score of Tl+ flux slope (higher = more flux/activation; lower = inhibition) at 10 µM | 2.2% of 190,000 active;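 active means thallium flux slope and its plate-corrected score both differing from the plate sample mean at a set confidence after two filtering rounds, in either direction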;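 further: slope of fluorescence scaled to starting intensity during 10 to 20 s after thallium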
KCNQ1 pot: human KCNQ1 channel potentiation or activation | P51787 | CHO-K1 KCNQ1, thallium flux FluxOR fluorescence; active compounds read high | B-score at 10 µM | 0.35% of 310,000 active;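 active means fluorescence ratio B-score, a plate-corrected score, at least three library SD, with initial intensity B-score within 5 SD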
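Test system: CHO-K1 cells stably expressing KCNQ1 / Medium: assay buffer / Also added: depolarizing K+/Tl+ stimulus, K2SO4 and Tl2SO4 each 12.5 mM in 5x stock / Incubation: 90 min dye loading and 20 min compound exposure, both at room temperature / Signal: thallium influx via FluxOR fluorescence, kinetic imaging / Evaluation: B score of baseline-normalized fluorescence ratio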
KCNQ1 inh valid: reconfirmed blocker of the human KCNQ1 potassium channel | shares compounds with KCNQ1 block | KCNQ1 cell line, FluxOR thallium flux fluorescence | inhibition, % at 10 µM | 93% of 1,600 active;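 active means primary screen active, with duplicate mean exceeding buffer control mean plus 3 SD of buffer wells, cut at about 28% in these data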;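 further: 0% = buffer control ratio and 100% = XE991 inhibitor control ratio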
CHO Tl flux: KCNQ1 inhibitor counter-screen hit in parental CHO cells; parental CHO-K1, FluxOR thallium flux fluorescence ratio; active compounds read low; zero means no signal rise above baseline; 21% of 1,600 active; fluorescence ratio (Tl flux) at 10 µM; shares compounds with KCNQ1 block;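 active means mean of duplicate thallium-flux fluorescence ratios in parental host cells more than 5 SD below the buffer control mean, cut at about 0.38 in these data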;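 further: ratio is peak minus minimum fluorescence divided by baseline fluorescence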
KCNQ1 ephys val: human KCNQ1 inhibition validated by electrophysiology; KCNQ1-CHO cells, automated patch clamp current; AID 624120; calls only at 10 µM; shares compounds with KCNQ1 block; 20% of 490 active;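 active means KCNQ1 current drop exceeding 3 SD of negative control wells, seen in both duplicate runs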;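 further: steady state current during a 2 s step from -80 to +40 mV; negative values mean current inhibition and positive values mean potentiation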
KCNQ2 spec: rat KCNQ2 inhibition in KCNQ1 inhibitor specificity screen; inhibition, % at 10 µM; 71% of 1,600 active; KCNQ2 cells, FluxOR thallium flux fluorescence; shares compounds with KCNQ1 block;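 active means mean percent inhibition of the KCNQ2 thallium signal more than 5 SD above the buffer-only control wells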;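 further: KCNQ2 expressed in CHO cells; 0% = buffer control wells and 100% = XE-991 inhibitor control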
KCNQ1 KCNE1 spec: human KCNQ1/KCNE1 inhibition in KCNQ1 specificity screen; KCNQ1/KCNE1 cells, FluxOR thallium flux fluorescence; inhibition, % at 10 µM; shares compounds with KCNQ1 block; 77% of 1,600 active; AID 652147;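 active means mean percent inhibition of duplicate wells above the buffer-only control mean plus 3 SD of those controls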;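 further: 0% = buffer only wells and 100% = XE-991 inhibitor control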
KCNK9 block conf: human KCNK9 inhibitor confirmation | HEK293 KCNK9 cells, FluxOR thallium flux fluorescence | 43% of 4,900 active | shares compounds with KCNK9 inh | inhibition, % at 10 µM;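 active means thallium signal inhibited by more than 5 SD of the compound-free buffer control wells, on both duplicate plates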;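 further: 0% = assay buffer control wells without compound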
Kir2-1 spec: selectivity of KCNK9 modulators against mouse Kir2.1 | 4% of 4,900 active | AID 492993 | shares compounds with KCNK9 inh | Kir2.1 cells, FluxOR thallium flux fluorescence | inhibition, % at 10 µM;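 active means thallium signal drop more than 5 SD beyond the mean of the no-compound control wells, seen in both duplicate plates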;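 further: signal is fluorescence rise after thallium addition divided by baseline fluorescence; plate controls were assay buffer only for no effect and full block by chlorpromazine control for full effect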
HEK293 Tl ctr: non-induced cell nonspecific activity of KCNK9 modulators | shares compounds with KCNK9 inh | non-induced KCNK9-HEK293, FluxOR thallium flux | inhibition, % at 10 µM | 40% of 4,900 active;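 active means thallium signal drop beyond 5 SD of the untreated control mean, on both duplicate plates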;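 further: plate controls were buffer only IC0 wells for no effect and SID17386958 at its maximal inhibitory level for full effect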
KCNK3 inh conf: human KCNK3 channel inhibition, confirmation assay. shares compounds with KCNK3 inh. CHO-KCNK3 thallium flux, FluxOR fluorescence; 0% buffer, 100% carvedilol maximal block. ratio percent of control, % at 10 µM. 99% of 2,400 active. AID 651638;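 active means ratio percent of control, averaged over triplicates, above buffer control mean plus 5 SD, cut at about 64% in these data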;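 further: ratio is the fluorescence rise from min to max over baseline after thallium stimulus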
KCNK3 uninduced: counter-screen for KCNK3 inhibitors: effect in non-induced cells; 40% of 2,400 active; shares compounds with KCNK3 inh; thallium flux ratio (lower = more inhibition) at 10 µM; non-induced KCNK3 parental cells, FluxOR thallium flux; active compounds read low;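 active means thallium flux ratio, averaged over three wells, more than 5 SD below the buffer control mean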;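 further: host cells are CHO cells without KCNK3 induction; ratio is peak minus trough fluorescence over baseline then normalized to buffer controls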
Starred values were filed as active, the others as inactive; i = inactive; . = no result shown; + = active, no number.

SMILES	hERG protect	KCNQ1 block	KCNK9 inh	KCNK3 inh	KCC2 mod	KCNQ1 pot	KCNQ1 inh valid	CHO Tl flux	KCNQ2 spec	KCNQ1 KCNE1 spec	KCNK9 block conf	Kir2-1 spec	HEK293 Tl ctr	KCNK3 inh conf	KCNK3 uninduced	others
COC(=O)C1C(c2ccccc2)C(C(=O)OCc2ccco2)C1c1ccccc1 (stereo not given)	-25	6*	-8.3*	-11*	-0.11	i	95*	0.36*	111%*	164%*	44%*	i	24%*	116*	0.15*
CC(C)c1ccc2c(c1)C1(NN=C(c3ccccc3)S1)C(=O)N2 (stereo not given)	-22	18*	i	-12*	0.0027	i	68*	0.35*	78%*	42%*	.	.	.	138*	0.095*
O=C(COC(=O)C1CCN(c2ccc(C(F)(F)F)cn2)CC1)c1ccccc1	-7	i	i	i	.	i	.	.	.	.	i	i	i	.	.
COc1ccc(NC(=O)CSc2nnc(C3CCCCC3)n2-c2ccccc2)cc1	-12	i	i	i	-0.67	i	.	.	.	.	i	i	i	.	.
CC(c1cccs1)N(Cc1ccco1)C(=O)Nc1ccc(Cl)c(Cl)c1 (stereo not given)	-10	19*	-14*	-11*	-1.2	i	146*	0.35*	116%*	+	60%*	i	44%*	122*	0.13*
COc1cccc(NC(=O)Nc2ccc3c(c2)N(C)C(=O)CS3)c1	-28	6*	i	-11*	0.11	i	114*	0.36*	114%*	+	.	.	.	119*	i
COc1ccc(C(=O)C2CCCN(C(=O)c3ccc(C(C)=O)s3)C2)c(C)c1 (stereo not given)	-13	i	i	i	.	i	.	.	.	.	i	i	i	.	.
CCCCNC(=S)Nc1ccc(SC(F)F)cc1	-14	8*	-7.7*	-10*	-1.2	i	91*	0.49	i	61%*	.	.	.	121*	0.15*	KCNQ1 ephys val=+
O=C(NNC(=O)c1ccccc1F)c1cccc(-n2cccc2)c1	-15	i	i	i	.	i	.	.	.	.	.	.	.	.	.
Cc1cccc(OCC(=O)Nc2ccccc2N2CCCCC2)c1C	-12	9*	-8.4*	i	.	i	102*	0.44	88%*	150%*	54%*	34%*	42%*	110*	i	KCNQ1 ephys val=i
Cn1c(N2CCN(C(c3ccccc3)c3ccccc3)CC2)nc2ccccc21	-15	12*	-14*	-13*	.	i	142*	0.39	142%*	+	84%*	i	i	117*	0.16*	KCNQ1 ephys val=i
Cc1cccc(N(C(=O)c2snc(C(N)=O)c2N)C(C(=O)NC2CCCC2)c2ccco2)c1 (stereo not given)	-6	i	i	i	.	i	.	.	.	.	.	.	.	.	.
Cc1ccc(Cl)cc1N1CCN(C(=O)c2cc3c(=O)n(C)c4ccccc4c3n2C)CC1	-12	15*	i	-16*	-0.38	i	120*	0.4	126%*	i	.	.	.	137*	i	KCNQ1 ephys val=i
Cn1nc(-c2ccccc2)c(CN2CCN(c3ncccn3)CC2)c1Cl	-5	i	i	i	-2.3	i	.	.	.	.	i	i	i	.	.
Cc1ccn2cc(-c3cccc(NC(=O)c4cccs4)c3)nc2c1	-24	8*	i	-11*	0.56	i	58*	0.44	i	82%*	.	.	.	96*	i
Cc1cc(C)n(-c2cc(C(C)(C)C)nc3c(-c4ccccc4)cnn23)n1	-8	8*	i	-13*	0.13	i	85*	0.5	i	114%*	.	.	.	108*	i
CCOC(=O)c1cc2c(ccn2C)n1Cc1ccc(Cl)cc1	-20	6*	-11*	-9.7*	-0.53	i	110*	0.37*	68%*	116%*	42%*	i	37%*	136*	0.13*
CCN(C(=O)c1cc2c(s1)-c1ccccc1OC2)c1cc(OC)ccc1OC	-7	7*	-17*	-14*	.	i	110*	0.37*	96%*	185%*	68%*	i	32%*	132*	0.12*
CN1C(=O)[C@@H]2[C@@H]3C[C@@H]([C@H]4ON=C(c5ccc(Cl)cc5)[C@@H]34)[C@@H]2C1=O	-5	i	i	i	0.72	i	.	.	.	.	.	.	.	.	.
CCN1C=C(Cc2ccccc2C)C2=C(C1)C(c1ccccc1C)C(C#N)=C(N)O2 (stereo not given)	-21	12*	-6.7*	-8.9*	-1.1	i	116*	0.32*	105%*	104%*	.	.	.	118*	0.13*
COc1ccc(NC2CCCN(C(=O)c3ccc(C)nc3)C2)cc1 (stereo not given)	-12	i	i	i	.	i	.	.	.	.	.	.	.	.	.
COCCNC(=O)c1csc(Nc2cccc3ccccc23)n1	-8	i	i	i	.	i	.	.	.	.	.	.	.	.	.
CCOc1ccc(S(=O)(=O)N2CCCCC2)cc1NC(=O)Cc1cccs1	-8	i	i	i	.	i	.	.	.	.	.	.	.	.	.
Cc1nn(C2CC(O)C(O)C(CO)O2)c(=O)[nH]c1=O (stereo not given)	.	.	.	i	.	.	.	.	.	.	.	.	.	.	.
